Data published in ChEMBL document CHEMBL4152271, “Polypharmacological profile of 1,2-dihydro-2-oxo-pyridine-3-carboxamides in the endocannabinoid system” (Eur J Med Chem, 2018).
Calls of active or inactive are those of the source. No cut-off for these calls is given here.

Legend:
Cannabinoid receptor 2 [1] = biological target: T1, Cannabinoid receptor 2 (Homo sapiens, UniProt P34972); assay: Agonist activity at human CB2 receptor expressed in CHO cell membranes after 90 mins by [35S]GTPgammaS binding assay; type: functional
T1 sequence (P34972 whole entry): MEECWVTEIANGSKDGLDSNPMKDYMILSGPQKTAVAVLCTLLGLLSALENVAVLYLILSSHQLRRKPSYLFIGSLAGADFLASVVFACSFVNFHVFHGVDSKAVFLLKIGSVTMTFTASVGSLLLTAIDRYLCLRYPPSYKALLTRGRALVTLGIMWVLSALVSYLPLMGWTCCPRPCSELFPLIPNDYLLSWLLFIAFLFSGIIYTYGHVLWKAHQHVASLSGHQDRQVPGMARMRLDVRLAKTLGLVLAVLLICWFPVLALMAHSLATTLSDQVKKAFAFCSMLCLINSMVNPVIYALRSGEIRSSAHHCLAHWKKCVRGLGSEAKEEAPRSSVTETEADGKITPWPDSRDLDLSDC
Method in brief: (§1)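 Membranes (5 µg) of hCB2-expressing cells in 50 mM Tris-HCl, 3 mM MgCl₂, 0.2 mM EDTA, 100 mM NaCl, 0.5% fatty acid-free BSA, pH 7.4, with 10 µM GDP and 0.1 nM [³⁵S]GTPγS. Kept on ice, started by vehicle or compound, 90 min at 30 °C. Nonspecific binding with 10 µM GTPγS. Filtered on GF/B, radioactivity counted. At least three experiments in triplicate, mean ± SD.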

[2] = biological target: T2, Fatty-acid amide hydrolase 1 (Homo sapiens, UniProt O00519); assay: Inhibition of FAAH in human U937 cells using AEA containing [ethanolamine-1-3H]AEA as substrate preincubated for 30 mins followed by substrate addition and measured after 15 mins by liquid scintillation spectroscopic method; type: cell-based
T2 sequence (O00519 whole entry): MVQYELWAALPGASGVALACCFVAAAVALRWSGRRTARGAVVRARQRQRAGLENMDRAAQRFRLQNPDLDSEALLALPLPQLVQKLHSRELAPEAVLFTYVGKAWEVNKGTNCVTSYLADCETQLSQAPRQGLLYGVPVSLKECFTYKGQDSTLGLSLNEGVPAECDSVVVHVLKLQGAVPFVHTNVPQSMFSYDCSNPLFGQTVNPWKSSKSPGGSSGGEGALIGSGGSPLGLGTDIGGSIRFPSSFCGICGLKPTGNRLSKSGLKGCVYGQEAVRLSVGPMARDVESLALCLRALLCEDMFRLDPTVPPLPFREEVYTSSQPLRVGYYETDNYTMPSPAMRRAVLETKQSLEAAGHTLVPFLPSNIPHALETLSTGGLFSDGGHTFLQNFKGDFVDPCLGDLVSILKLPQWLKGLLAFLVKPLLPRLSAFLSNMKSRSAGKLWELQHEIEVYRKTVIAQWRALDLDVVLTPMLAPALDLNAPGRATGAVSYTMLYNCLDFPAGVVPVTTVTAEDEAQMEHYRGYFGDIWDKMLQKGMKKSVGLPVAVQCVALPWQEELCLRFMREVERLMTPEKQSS
Method in brief: (§2)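 U937 cell homogenate (100 µg) in 10 mM Tris-HCl, 1 mM EDTA, pH 8, 0.1% fatty acid-free BSA. Compound at 10 µM screening concentration, 30 min at 37 °C. FAAH: 100 nM AEA with 1 nM [³H]AEA tracer. MAGL: 1 µM 2-OG with 1 nM tritiated tracer. Both 15 min at 37 °C, stopped with CHCl₃:MeOH (1:1), aqueous phase counted.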

U-937 [3] = assay: Cytotoxicity against human U937 cells assessed as decrease in cell viability at 0.6 to 40 uM after 48 hrs by MTT assay; type: functional, cell-based
Method in brief: (§3)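 U251MG (EMEM, 10% FBS) or U937 (RPMI 1640, 10% FBS) cells plated at 4x10³/well for 24h, then exposed to compounds (0–40 µM) for 48 h at 37°C. MTT reduction, formazan read at 595 nm. Viability as % of untreated control. Five independent experiments in triplicate, mean ± SD, ANOVA with Bonferroni.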

Cannabinoid receptor 2 [4] = biological target: T1, Cannabinoid receptor 2; assay: Agonist activity at human CB2 receptor expressed in CHO cell membranes after 90 mins by [35S]GTPgammaS binding assay relative to control; type: functional; method in brief: as §1
Cannabinoid receptor 2 [5] = biological target: T1, Cannabinoid receptor 2; assay: Displacement of [3H]-CP55940 from human CB2 receptor expressed in CHO cell membranes after 90 mins
Method in brief: (§4)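 Membranes expressing hCB1 or hCB2 (stably transfected CHO) in 50 mM Tris-HCl, 2.5 mM EDTA, 5 mM MgCl₂, 0.5% fatty acid-free BSA, pH 7.4. Nonspecific binding with 10 µM […]. GF/B filtration, radioactivity counted, Ki derived. Mean ± SD, at least 3 experiments in triplicate.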

[6] = biological target: T3, Lysophosphatidylserine lipase ABHD12 (Homo sapiens, UniProt Q8N2K0); assay: Inhibition of human ABHD12 expressed in HEK293 cells using 2-OG as substrate preincubated for 30 mins followed by substrate addition and measured after 5 mins by liquid scintillation spectroscopic method; type: cell-based
T3 sequence (Q8N2K0 whole entry): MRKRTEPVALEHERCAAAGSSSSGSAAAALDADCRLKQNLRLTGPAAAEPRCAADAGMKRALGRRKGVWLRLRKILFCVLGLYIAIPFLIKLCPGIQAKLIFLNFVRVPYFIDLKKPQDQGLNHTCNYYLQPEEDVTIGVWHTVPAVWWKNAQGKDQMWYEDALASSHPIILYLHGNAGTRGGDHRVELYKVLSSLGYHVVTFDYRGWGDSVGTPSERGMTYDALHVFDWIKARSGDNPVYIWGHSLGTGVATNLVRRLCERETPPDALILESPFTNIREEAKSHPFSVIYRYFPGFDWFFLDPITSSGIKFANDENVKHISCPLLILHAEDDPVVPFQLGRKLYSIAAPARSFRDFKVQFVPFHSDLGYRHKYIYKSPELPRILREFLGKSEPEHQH
Method in brief: (§5)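 Homogenate (40 µg) of HEK293 cells stably transfected with hABHD6 or hABHD12, compound preincubated 30 min at 37 °C in […], 0.1% BSA, pH 7.6. DMSO vehicle; WWL70 10 µM or THL 20 µM as positive controls. 10 µM 2-OG added for 5 min at 37 °C, stopped with CHCl₃:MeOH. Aqueous phase counted; no-enzyme blanks and non-transfected HEK293 hydrolysis subtracted.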

U-251 = assay: Cytotoxicity against human U251MG cells assessed as decrease in cell viability at 0.6 to 40 uM after 48 hrs by MTT assay; type: functional, cell-based; method in brief: as §3
Monoglyceride lipase = biological target: T4, Monoglyceride lipase (Homo sapiens, UniProt Q99685); assay: Inhibition of MAGL in human U937 cells using 2-OG containing […] as substrate preincubated for 30 mins followed by substrate addition and measured after 15 mins by liquid scintillation spectroscopic method; type: cell-based; method in brief: as §2
T4 sequence (Q99685 whole entry): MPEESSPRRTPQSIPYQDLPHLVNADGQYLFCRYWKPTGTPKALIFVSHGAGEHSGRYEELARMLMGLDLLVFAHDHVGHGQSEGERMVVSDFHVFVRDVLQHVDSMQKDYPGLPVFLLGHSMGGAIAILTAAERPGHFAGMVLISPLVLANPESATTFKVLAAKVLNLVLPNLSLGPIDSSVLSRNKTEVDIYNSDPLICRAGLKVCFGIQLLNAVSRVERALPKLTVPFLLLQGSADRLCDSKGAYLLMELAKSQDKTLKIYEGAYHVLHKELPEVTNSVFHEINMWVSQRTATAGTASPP

Cannabinoid receptor 1 [7] = biological target: T5, Cannabinoid receptor 1 (Homo sapiens, UniProt P21554); assay: Displacement of [3H]-CP55940 from human CB1 receptor expressed in CHO cell membranes after 90 mins
T5 sequence (P21554 whole entry): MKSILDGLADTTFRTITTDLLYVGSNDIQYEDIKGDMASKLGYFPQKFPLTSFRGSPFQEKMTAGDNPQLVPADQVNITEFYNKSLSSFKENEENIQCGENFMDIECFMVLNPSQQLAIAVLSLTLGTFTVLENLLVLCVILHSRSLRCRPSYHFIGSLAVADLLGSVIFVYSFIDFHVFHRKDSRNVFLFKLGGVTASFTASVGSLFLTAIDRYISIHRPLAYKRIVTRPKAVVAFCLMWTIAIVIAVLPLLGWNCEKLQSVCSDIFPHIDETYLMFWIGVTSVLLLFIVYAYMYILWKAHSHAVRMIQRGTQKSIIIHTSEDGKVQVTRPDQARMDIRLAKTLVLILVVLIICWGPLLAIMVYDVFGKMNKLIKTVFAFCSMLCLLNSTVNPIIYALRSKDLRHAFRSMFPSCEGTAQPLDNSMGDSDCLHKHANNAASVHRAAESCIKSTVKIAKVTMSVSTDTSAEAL

Homo sapiens = organism: Homo sapiens; assay: Selectivity ratio of Ki for human CB1 receptor to Ki for human CB2 receptor
Method in brief: as §4, with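 “7.4. Incubated with compound and 0.5 nM [³H]CP55,940 for 90 min at 30 °C.” for “7.4.”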

Cannabinoid receptor 1 [8] = biological target: T5, Cannabinoid receptor 1; assay: Agonist activity at human CB1 receptor expressed in CHO cell membranes after 90 mins by [35S]GTPgammaS binding assay; type: functional, cell-based
U-937 [9] = assay: Inhibition of [ethanolamine-1-3H]AEA/unlabeled AEA uptake in human U937 cells preincubated for 15 mins followed by [ethanolamine-1-3H]AEA/unlabeled AEA addition and measured after 15 mins by scintillation counting method; type: functional, cell-based
Method in brief: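 Intact U937 cells (0.5x10⁶ per sample) in RPMI, preincubated with compound for 15 min at 37 °C. Then 1 nM [ethanolamine-1-³H]AEA plus unlabeled AEA (final 100 nM) added for 15 min. Stopped by rapid filtration and ice-cold PBS/1% BSA washes, radioactivity counted. At least three experiments in triplicate, mean ± SD.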

[10] = biological target: T6, Monoacylglycerol lipase ABHD6 (Homo sapiens, UniProt Q9BV23); assay: Inhibition of human ABHD6 expressed in HEK293 cells using 2-OG as substrate preincubated for 30 mins followed by substrate addition and measured after 5 mins by liquid scintillation spectroscopic method; type: cell-based; method in brief: as §5
T6 sequence (Q9BV23 whole entry): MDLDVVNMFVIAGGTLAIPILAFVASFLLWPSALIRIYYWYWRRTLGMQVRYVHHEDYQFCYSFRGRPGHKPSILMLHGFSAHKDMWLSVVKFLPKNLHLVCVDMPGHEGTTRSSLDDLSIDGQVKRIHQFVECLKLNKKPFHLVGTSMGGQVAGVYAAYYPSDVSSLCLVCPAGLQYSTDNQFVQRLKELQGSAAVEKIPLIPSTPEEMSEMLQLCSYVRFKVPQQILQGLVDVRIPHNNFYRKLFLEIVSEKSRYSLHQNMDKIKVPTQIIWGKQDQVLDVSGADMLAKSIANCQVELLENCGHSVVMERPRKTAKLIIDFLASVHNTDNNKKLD

SMILES	EC50 (Cannabinoid receptor 2 [1]) [µM]	IC50 [2] [µM]	Activity (U-937 [3])	Emax (Cannabinoid receptor 2 [4]) [%]	Ki (Cannabinoid receptor 2 [5]) [µM]	IC50 [6] [µM]	Activity (U-251)	IC50 (Monoglyceride lipase) [µM]	Ki (Cannabinoid receptor 1 [7]) [µM]	Ratio Ki (Homo sapiens)	EC50 (Cannabinoid receptor 1 [8]) [µM]	IC50 (U-937 [9]) [µM]	IC50 [10] [µM]
Cc1ccnc(OCc2ccc(F)cc2)c1C(=O)NC1CCCCCC1	0.031	> 10	Active	127	0.0463	> 10	inactive	> 10	0.131	2 to 54	0.229	0.58	> 10
O=C(NC1CCCCCC1)c1c(-c2ccccc2)c(Br)cn(Cc2ccc(F)cc2)c1=O	0.316	> 10		176	0.437	> 10		> 10	> 10	2 to 54		> 10	3
Cc1c(-c2ccccc2)cn(Cc2ccc(F)cc2)c(=O)c1C(=O)NC1CCCCCC1	0.012	0.07	Active	39	0.0069	2.5	inactive	> 10	0.0231	2 to 54	0.237		> 10
COc1ccc(-c2cc(C(=O)NC3CCCCCC3)c(=O)n(Cc3ccc(F)cc3)c2)cc1			Active				inactive						
COc1ccc(-c2c(Br)cn(Cc3ccc(F)cc3)c(=O)c2C(=O)NC2CCCCCC2)cc1		> 10			> 10	> 10		> 10	> 10	2 to 54		> 10	> 10
O=C(NC1CCCCCC1)c1c(-c2ccccc2)c(-c2ccccc2)cn(Cc2ccc(F)cc2)c1=O		> 10			> 10	> 10		> 10	> 10	2 to 54		> 10	> 10
COc1ccc(C(=O)c2c(C)n(CCN3CCOCC3)c3cc(I)ccc23)cc1	0.167			35									
COc1ccc(-c2ccn(Cc3ccc(F)cc3)c(=O)c2C(=O)NC2CCCCCC2)cc1		> 10			> 10	> 10		> 10	> 10	2 to 54		> 10	> 10
CCCCCCC(C)(C)c1ccc([C@@H]2C[C@H](O)CC[C@H]2CCCO)c(O)c1				196									
COc1ccc(-c2cn(Cc3ccc(F)cc3)c(=O)c(C(=O)NC3CCCCCC3)c2-c2ccccc2)cc1		> 10			> 10	> 10		> 10	> 10	2 to 54		> 10	> 10
O=C(NC1CCCCCC1)c1c(-c2ccccc2)ccn(Cc2ccc(F)cc2)c1=O	0.501	> 10	Active	134	0.187	> 10	inactive	> 10	> 10	2 to 54		> 10	> 10
Cc1ccn(Cc2ccc(F)cc2)c(=O)c1C(=O)NC1CCCCCC1	0.0019	8.8	Active	128	0.0059	> 10	inactive	> 10	0.0117	2 to 54	0.069	1.8	> 10
